Data published in ChEMBL document CHEMBL4706672 (J Med Chem, 2021).
Active and inactive are the calls of the source. The rule behind the calls is not given here.

How the values were obtained:
[1] = Upregulation of IL1RL1 protein levels in human BxPC-3 cells incubated for 16 hrs by proteomic analysis; format: functional
Summary of the method: (§1)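 BxPC-3 cells exposed 16 h in triplicate (control, PROTAC) or duplicate (other arms); lysed in RIPA at 4 °C, 75 μg protein per sample. Reduced with DTT (1 h, 55 °C), alkylated with 2-chloroacetamide, acetone-precipitated, trypsin-digested overnight at 37 °C, TMT 10plex labelled, relative quantitation by LC-tandem MS.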

[2] = molecular target: Signal transducer and activator of transcription 3 (Homo sapiens) (UniProt P40763); experiment: Inhibition of STAT3 phosphorylation in human MIA PaCa-2 cells at 0.5 to 1 uM after 16 hrs by western blot analysis; format: cell-based; details: dose 0.5-1 µM
Summary of the method: (§2)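 Cells were seeded in 6-well plates (BxPC-3 500 × 10^3, MIA PaCa-2 200 × 10^3 cells/well) and exposed to compound for 16 h. Lysis was at 4 °C by sonication in Tris/NaCl/Triton/SDS buffer, pH 7.4, with protease and phosphatase inhibitors. Lysates were run on SDS-PAGE, transferred to PVDF and probed for STAT3, pSTAT3 and NQO1 with GAPDH as loading control. Immunoblots were imaged on an Odyssey system.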

[3] = Upregulation of EPHB3 protein levels in human BxPC-3 cells incubated for 16 hrs by proteomic analysis; format: functional; summary of the method: as §1
[4] = Upregulation of MPV17 protein levels in human BxPC-3 cells incubated for 16 hrs by proteomic analysis; format: functional; summary of the method: as §1
[5] = molecular target: Protein cereblon/Protein LTV1 homolog (Homo sapiens) (UniProt Q96SW2+Q96GA3); experiment: Protac activity at CRBN/LTV1 in human BxPC-3 cells assessed as LTV1 degradation incubated for 16 hrs by proteomic analysis; format: cell-based
Summary of the method: (§3)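 TMT 10plex proteomics. […] Samples (75 μg) were reduced with DTT, alkylated with 2-chloroacetamide, acetone-precipitated, trypsin-digested overnight at 37 °C and TMT-labeled for LC-MS/MS relative quantitation.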

[6] = molecular target: Signal transducer and activator of transcription 3 (Homo sapiens) (UniProt P40763); experiment: Inhibition of STAT3 phosphorylation in human BxPC-3 cells at 1 uM after 16 hrs by western blot analysis; format: cell-based; summary of the method: as §2
[7] = molecular target: Protein cereblon/Adhesion G-protein coupled receptor G1 (Homo sapiens) (UniProt Q96SW2+Q9Y653); experiment: Protac activity at CRBN/ADGRG1 in human BxPC-3 cells assessed as ADGRG1 degradation incubated for 16 hrs by proteomic analysis; format: cell-based; summary of the method: as §3
BXPC-3 [8] = experiment: Inhibition of colony formation in human BxPC-3 cells assessed as reduction in colony formation at 0.06 to 0.5 uM incubated for 7 to 10 days in presence of NQO1 inhibitor dicoumarol; details: dose 0.06-0.5 µM
[9] = molecular target: Protein cereblon/Signal transducer and activator of transcription 2 (Homo sapiens) (UniProt Q96SW2+P52630); experiment: Protac activity at CRBN/STAT2 in human BxPC-3 cells assessed as STAT2 degradation incubated for 16 hrs by proteomic analysis; format: cell-based; summary of the method: as §3
[10] = Upregulation of AFF1 protein levels in human BxPC-3 cells incubated for 16 hrs by proteomic analysis; format: functional; summary of the method: as §1
BXPC-3 [11] = experiment: Reduction in NQO1 expression in human BxPC-3 cells at 2 to 6 uM incubated for 12 hrs in presence of proteasome inhibitor MG132 by western blot analysis; format: functional, cell-based; details: dose 2-6 µM
Summary of the method: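 Immunoblot of BxPC-3 cells given a 2 h pretreatment with MG132 at 10 μM, then test agent for 12 h. Cell lysis, BCA assay, SDS-PAGE/PVDF, probed for STAT3, pSTAT3 and NQO1 with GAPDH as reference.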

BXPC-3 [12] = experiment: Antiproliferative activity against ZFP91 knockdown human BxPC-3 cells assessed as reduction in cell viability incubated for 48 hrs by MTT assay; format: functional, cell-based; details: BXPC-3, 48 h
Summary of the method: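 BxPC-3 cells were transfected with ZFP91 siRNA or scrambled control siRNA using Lipofectamine RNAiMAX in Opti-MEM, 5 pmol siRNA per complex. Compound was added together with the siRNA complex.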

[13] = Upregulation of GDF15 protein levels in human BxPC-3 cells incubated for 16 hrs by proteomic analysis; format: functional; summary of the method: as §1
[14] = molecular target: Protein cereblon/E3 ubiquitin-protein ligase ZFP91 (Homo sapiens, UniProt Q96SW2+Q96JP5); experiment: Protac activity at CRBN/ZFP91 in human BxPC-3 cells assessed as alteration of ZF91 protein levels at 0.5 uM incubated for 16 hrs in presence of NQO1 inhibitor dicoumarol; format: cell-based
Summary of the method: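 BxPC-3 cells treated 16 h with or without dicoumarol; carfilzomib added 1 h before treatments. ZFP91 immunoblotted against GAPDH.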

Sequence of Signal transducer and activator of transcription 3 (Homo sapiens) (P40763 whole entry): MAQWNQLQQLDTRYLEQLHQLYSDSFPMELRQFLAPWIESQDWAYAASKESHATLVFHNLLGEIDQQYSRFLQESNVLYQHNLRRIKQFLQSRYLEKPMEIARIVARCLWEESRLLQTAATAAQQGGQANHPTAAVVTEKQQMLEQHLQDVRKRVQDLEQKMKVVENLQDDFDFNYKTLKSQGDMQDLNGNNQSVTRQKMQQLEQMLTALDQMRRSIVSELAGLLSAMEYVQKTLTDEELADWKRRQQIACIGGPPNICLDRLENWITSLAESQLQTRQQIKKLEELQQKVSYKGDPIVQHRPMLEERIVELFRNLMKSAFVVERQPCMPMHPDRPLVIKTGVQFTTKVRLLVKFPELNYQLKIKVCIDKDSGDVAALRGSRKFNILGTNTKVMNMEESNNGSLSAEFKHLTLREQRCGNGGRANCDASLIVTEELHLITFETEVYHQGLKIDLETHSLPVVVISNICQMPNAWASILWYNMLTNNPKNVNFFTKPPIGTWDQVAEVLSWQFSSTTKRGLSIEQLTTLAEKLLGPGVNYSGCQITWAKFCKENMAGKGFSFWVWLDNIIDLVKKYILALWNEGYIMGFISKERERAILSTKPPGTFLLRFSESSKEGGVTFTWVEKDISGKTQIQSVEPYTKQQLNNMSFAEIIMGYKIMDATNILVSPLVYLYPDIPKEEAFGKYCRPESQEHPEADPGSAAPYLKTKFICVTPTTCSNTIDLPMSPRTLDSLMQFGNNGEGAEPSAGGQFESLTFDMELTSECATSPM
Sequence of Protein cereblon/E3 ubiquitin-protein ligase ZFP91 (Q96JP5 2-570 partner limits assumed): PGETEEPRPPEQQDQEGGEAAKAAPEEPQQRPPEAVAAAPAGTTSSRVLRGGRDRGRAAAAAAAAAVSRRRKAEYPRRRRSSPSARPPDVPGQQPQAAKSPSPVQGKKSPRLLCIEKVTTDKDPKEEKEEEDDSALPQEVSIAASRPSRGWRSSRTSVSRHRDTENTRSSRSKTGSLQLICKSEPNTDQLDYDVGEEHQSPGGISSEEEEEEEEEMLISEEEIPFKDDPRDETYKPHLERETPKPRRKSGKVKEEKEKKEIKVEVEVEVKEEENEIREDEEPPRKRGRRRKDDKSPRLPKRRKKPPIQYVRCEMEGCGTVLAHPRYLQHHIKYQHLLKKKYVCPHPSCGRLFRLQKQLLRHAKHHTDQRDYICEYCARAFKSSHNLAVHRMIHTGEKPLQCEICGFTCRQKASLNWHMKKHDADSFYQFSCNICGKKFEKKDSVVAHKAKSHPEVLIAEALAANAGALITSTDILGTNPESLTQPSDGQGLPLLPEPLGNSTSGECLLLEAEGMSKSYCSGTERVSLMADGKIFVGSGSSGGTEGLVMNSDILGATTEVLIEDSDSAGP
Sequence of Protein cereblon/E3 ubiquitin-protein ligase ZFP91 (Q96SW2 whole entry): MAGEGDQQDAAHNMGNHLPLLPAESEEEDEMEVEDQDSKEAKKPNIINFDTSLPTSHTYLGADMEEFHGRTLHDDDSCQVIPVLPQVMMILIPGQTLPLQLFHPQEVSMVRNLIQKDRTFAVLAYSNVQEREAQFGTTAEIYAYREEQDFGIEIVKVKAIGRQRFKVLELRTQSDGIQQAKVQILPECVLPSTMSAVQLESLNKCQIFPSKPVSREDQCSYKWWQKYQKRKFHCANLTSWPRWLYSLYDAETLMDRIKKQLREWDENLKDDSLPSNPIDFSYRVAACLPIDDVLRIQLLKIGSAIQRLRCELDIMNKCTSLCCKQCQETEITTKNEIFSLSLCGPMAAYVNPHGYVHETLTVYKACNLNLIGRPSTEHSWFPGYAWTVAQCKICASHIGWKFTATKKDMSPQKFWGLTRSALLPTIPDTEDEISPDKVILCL
Sequence of Protein cereblon/Protein LTV1 homolog (Homo sapiens) (Q96GA3 whole entry, looked up): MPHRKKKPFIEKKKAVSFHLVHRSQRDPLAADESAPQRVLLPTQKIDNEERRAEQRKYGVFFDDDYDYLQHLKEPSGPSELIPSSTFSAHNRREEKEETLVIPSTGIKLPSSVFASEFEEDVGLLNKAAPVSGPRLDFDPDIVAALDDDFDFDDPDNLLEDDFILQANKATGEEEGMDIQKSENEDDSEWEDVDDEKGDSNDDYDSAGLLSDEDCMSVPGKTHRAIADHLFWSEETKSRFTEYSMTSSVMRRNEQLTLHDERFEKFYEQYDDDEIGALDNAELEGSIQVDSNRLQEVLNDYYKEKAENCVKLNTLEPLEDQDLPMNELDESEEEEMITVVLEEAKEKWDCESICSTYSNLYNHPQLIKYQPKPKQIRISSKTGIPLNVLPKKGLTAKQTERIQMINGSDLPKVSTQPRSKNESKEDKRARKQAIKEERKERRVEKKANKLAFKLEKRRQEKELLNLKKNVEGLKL
Sequence of Protein cereblon/Protein LTV1 homolog (Homo sapiens) (Q96SW2 whole entry, looked up): as the sequence (Q96SW2 whole entry) above
Sequence of Protein cereblon/Signal transducer and activator of transcription 2 (Homo sapiens) (P52630 whole entry, looked up): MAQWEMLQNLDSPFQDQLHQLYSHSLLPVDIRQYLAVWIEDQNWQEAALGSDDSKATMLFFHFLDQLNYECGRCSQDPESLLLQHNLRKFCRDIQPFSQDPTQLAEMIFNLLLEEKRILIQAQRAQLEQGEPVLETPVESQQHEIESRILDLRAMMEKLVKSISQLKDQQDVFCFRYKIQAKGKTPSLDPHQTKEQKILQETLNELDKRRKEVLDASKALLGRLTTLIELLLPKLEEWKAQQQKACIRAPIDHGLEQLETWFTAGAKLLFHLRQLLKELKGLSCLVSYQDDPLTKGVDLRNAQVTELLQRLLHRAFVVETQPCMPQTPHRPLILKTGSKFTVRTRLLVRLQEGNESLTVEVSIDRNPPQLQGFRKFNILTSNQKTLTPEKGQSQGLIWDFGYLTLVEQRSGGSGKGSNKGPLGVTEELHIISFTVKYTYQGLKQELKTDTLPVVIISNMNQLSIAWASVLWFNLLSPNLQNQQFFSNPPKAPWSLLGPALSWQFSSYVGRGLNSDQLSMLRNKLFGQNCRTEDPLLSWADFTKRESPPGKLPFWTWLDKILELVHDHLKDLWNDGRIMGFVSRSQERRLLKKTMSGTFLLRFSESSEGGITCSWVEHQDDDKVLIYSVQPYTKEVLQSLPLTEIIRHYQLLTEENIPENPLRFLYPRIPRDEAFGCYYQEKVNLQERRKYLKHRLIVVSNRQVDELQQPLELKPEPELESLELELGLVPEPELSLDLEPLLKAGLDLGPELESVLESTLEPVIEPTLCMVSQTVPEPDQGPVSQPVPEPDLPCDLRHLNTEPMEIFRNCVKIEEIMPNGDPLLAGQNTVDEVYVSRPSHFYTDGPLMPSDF
Sequence of Protein cereblon/Signal transducer and activator of transcription 2 (Homo sapiens) (Q96SW2 whole entry, looked up): as the sequence (Q96SW2 whole entry) above
Sequence of Protein cereblon/Adhesion G-protein coupled receptor G1 (Homo sapiens) (Q96SW2 whole entry, looked up): as the sequence (Q96SW2 whole entry) above
Sequence of Protein cereblon/Adhesion G-protein coupled receptor G1 (Homo sapiens) (Q9Y653 whole entry, looked up): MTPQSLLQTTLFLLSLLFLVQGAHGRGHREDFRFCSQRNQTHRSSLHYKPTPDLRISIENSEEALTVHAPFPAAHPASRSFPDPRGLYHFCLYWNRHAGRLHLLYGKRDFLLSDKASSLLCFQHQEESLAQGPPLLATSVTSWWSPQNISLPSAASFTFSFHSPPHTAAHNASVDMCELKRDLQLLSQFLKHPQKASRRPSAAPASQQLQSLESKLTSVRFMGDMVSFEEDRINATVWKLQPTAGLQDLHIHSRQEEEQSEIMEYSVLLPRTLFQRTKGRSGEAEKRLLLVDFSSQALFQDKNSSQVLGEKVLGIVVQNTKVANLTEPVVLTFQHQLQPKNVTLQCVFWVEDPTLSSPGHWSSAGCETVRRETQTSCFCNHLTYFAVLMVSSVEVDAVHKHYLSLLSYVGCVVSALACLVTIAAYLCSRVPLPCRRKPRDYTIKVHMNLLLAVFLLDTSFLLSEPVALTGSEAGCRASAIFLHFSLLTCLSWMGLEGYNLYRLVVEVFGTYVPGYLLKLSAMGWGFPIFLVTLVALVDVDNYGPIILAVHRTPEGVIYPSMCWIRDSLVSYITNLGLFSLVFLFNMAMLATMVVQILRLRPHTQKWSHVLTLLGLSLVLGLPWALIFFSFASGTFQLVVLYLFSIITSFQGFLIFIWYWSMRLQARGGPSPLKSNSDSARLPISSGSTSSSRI

inhibition [2]: inactive
log2FC [5]: -0.69
inhibition [6]: Active
log2FC [7]: -0.69
log2FC [9]: -0.9
IC50 (BXPC-3 [12]): 2100 nM
Activity [14]: inactive
SMILES: O=C1CCC(N2C(=O)c3cccc(NCCCCCC4CCN(CCNC(=O)c5cc6c(o5)C(=O)c5ccccc5C6=O)CC4)c3C2=O)C(=O)N1 (centres undefined)
log2FC [1]: 1.24
log2FC [3]: 0.65
log2FC [4]: 0.66
inhibition (BXPC-3 [8]): Active
log2FC [10]: 0.67
Activity (BXPC-3 [11]): Active
log2FC [13]: 0.69
